ChEMBL document CHEMBL1124567, “2,4-Diamino-5-benzylpyrimidines and analogues as antibacterial agents. 11. Quinolylmethyl analogues with basic substituents conveying specificity” (J Med Chem, 1989)
In brackets after ≈: the same amount, converted by molar mass.

What was measured:
[1] = system: Staphylococcus aureus; experiment: Comparative in vitro antibacterial activity of compound with trimethoprim against Staphylococcus aureus CN491; assay type: functional
In short: (§1)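 Activity is expressed relative to trimethoprim as the reference, with values above 1 meaning lower activity than the reference. Dilutions were threefold (1:3), and a difference of ± one dilution was not treated as significant.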

[2] = system: Klebsiella pneumoniae; experiment: Comparative in vitro antibacterial activity of compound with trimethoprim against Klebsiella pneumoniae CN3632; assay type: functional; in short: as §1
[3] = system: Serratia marcescens; experiment: Comparative in vitro antibacterial activity of compound with trimethoprim against Serratia marcescens CN2398; assay type: functional; in short: as §1
[4] = system: Citrobacter freundii; experiment: Comparative in vitro antibacterial activity of compound with trimethoprim against Citrobacter freundii 2200/77; assay type: functional; in short: as §1
[5] = system: Salmonella typhimurium; experiment: Comparative in vitro antibacterial activity of compound with trimethoprim against Salmonella Typhimurium S 8587; assay type: functional, Salmonella enterica subsp. enterica serovar Typhimurium; conditions: Salmonella enterica; in short: as §1
[6] = system: Bordetella bronchiseptica; experiment: Comparative in vitro antibacterial activity of compound with trimethoprim against Bordetella bronchiseptica CN385; assay type: functional; in short: as §1
[7] = system: Klebsiella aerogenes; experiment: Comparative in vitro antibacterial activity of compound with trimethoprim against Enterobacter aerogenes 2200/86; assay type: functional; in short: as §1
[8] = system: Pasteurella multocida; experiment: Comparative in vitro antibacterial activity of compound with trimethoprim against Pasteurella multocida ATCC 6587; assay type: functional; in short: as §1
[9] = system: Mycolicibacterium smegmatis; experiment: Comparative in vitro antibacterial activity of compound with trimethoprim against Mycobacterium smegmatis S 3254; assay type: functional; in short: as §1
[10] = system: Enterococcus faecalis; experiment: Comparative in vitro antibacterial activity of compound with trimethoprim against Streptococcus faecalis CN478; assay type: functional; in short: as §1
[11] = system: Vibrio cholerae; experiment: Comparative in vitro antibacterial activity of compound with trimethoprim against Vibrio cholerae ATCC 14035; assay type: functional
In short: (§2)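 In vitro activity given as a ratio to trimethoprim, which is tested alongside; values above 1 mean lower activity than trimethoprim. Compounds were tested in serial 1:3 dilutions, and a difference of ±one dilution is treated as not significant.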

[12] = system: Streptococcus pyogenes; experiment: Comparative in vitro antibacterial activity of compound with trimethoprim against Streptococcus pyogenes CN10; assay type: functional; in short: as §1
[13] = system: Shigella flexneri; experiment: Comparative in vitro antibacterial activity of compound with trimethoprim against Shigella flexneri CN6007; assay type: functional; in short: as §1
[14] = system: Proteus mirabilis; experiment: Comparative in vitro antibacterial activity of compound with trimethoprim against Proteus mirabilis S2409; assay type: functional; in short: as §1
[15] = Comparative in vitro antibacterial activity of compound with trimethoprim against Salmonella typhi CN512; assay type: functional, salmonella typhosa; in short: as §2
[16] = molecular target: T1, Dihydrofolate reductase (Rattus norvegicus, UniProt Q920D2); experiment: Inhibitory activity against Dihydrofolate reductase in rat liver; assay type: tissue-based; conditions: read-out: I50
T1 sequence (Q920D2 whole entry): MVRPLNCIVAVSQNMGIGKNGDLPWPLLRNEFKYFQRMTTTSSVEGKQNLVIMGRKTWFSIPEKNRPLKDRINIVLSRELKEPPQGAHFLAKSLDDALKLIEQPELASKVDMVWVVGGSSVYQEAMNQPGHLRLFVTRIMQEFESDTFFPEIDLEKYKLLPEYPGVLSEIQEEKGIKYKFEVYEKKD

[17] = system: Streptococcus agalactiae; experiment: Comparative in vitro antibacterial activity of compound with trimethoprim against Streptococcus agalactiae CN1143; assay type: functional; in short: as §1
[18] = system: Proteus vulgaris; experiment: Comparative in vitro antibacterial activity of compound with trimethoprim against Proteus vulgaris CN329; assay type: functional; in short: as §1
[19] = system: Escherichia coli; experiment: Comparative in vitro antibacterial activity of compound with trimethoprim against Escherichia coli CN314; assay type: functional; in short: as §1
[20] = Dissociation constant of compound at 25 degree C; assay type: physicochemical
[21] = Dissociation constent of compound at 20 degree C; assay type: ADME

SMILES	MIC [1] [µg/mL]	MIC [2] [µg/mL]	MIC [3] [µg/mL]	MIC [4] [µg/mL]	MIC [5] [µg/mL]	MIC [6] [µg/mL]	MIC [7] [µg/mL]	MIC [8] [µg/mL]	MIC [9] [µg/mL]	MIC [10] [µg/mL]	MIC [11] [µg/mL]	MIC [12] [µg/mL]	MIC [13] [µg/mL]	MIC [14] [µg/mL]	MIC [15] [µg/mL]	IC50 [16] [µM]	MIC [17] [µg/mL]	MIC [18] [µg/mL]	MIC [19] [µg/mL]	pKa [20]	also measured
COc1cc(C)nc2c(OC)cc(Cc3cnc(N)nc3N)cc12	0.3 (≈ 0.922 µM)	10 (≈ 30.7 µM)	3 (≈ 9.22 µM)	3 (≈ 9.22 µM)	3 (≈ 9.22 µM)	10 (≈ 30.7 µM)	10 (≈ 30.7 µM)	3 (≈ 9.22 µM)	3 (≈ 9.22 µM)	1 (≈ 3.07 µM)	1 (≈ 3.07 µM)	0.3 (≈ 0.922 µM)	3 (≈ 9.22 µM)	10 (≈ 30.7 µM)	10 (≈ 30.7 µM)	49	1 (≈ 3.07 µM)	3 (≈ 9.22 µM)	3 (≈ 9.22 µM)		
Cc1cc(N(C)C)nc2c(C)cc(Cc3cnc(N)nc3N)cc12	1 (≈ 3.1 µM)	3 (≈ 9.3 µM)	10 (≈ 31 µM)	10 (≈ 31 µM)	10 (≈ 31 µM)	30 (≈ 93 µM)	10 (≈ 31 µM)	3 (≈ 9.3 µM)	3 (≈ 9.3 µM)	1 (≈ 3.1 µM)	1 (≈ 3.1 µM)	3 (≈ 9.3 µM)	10 (≈ 31 µM)	10 (≈ 31 µM)	3 (≈ 9.3 µM)	280	1 (≈ 3.1 µM)	10 (≈ 31 µM)	10 (≈ 31 µM)		
COc1cc(Br)cc2c(N(C)C)cc(C)nc12																				8.18	
COc1cc(Cc2cnc(N)nc2N)cc2c(N(C)C)cc(C)nc12	30 (≈ 88.6 µM)	> 300	> 300	> 300	100 (≈ 295 µM)	30 (≈ 88.6 µM)	300 (≈ 886 µM)	100 (≈ 295 µM)	100 (≈ 295 µM)	100 (≈ 295 µM)	10 (≈ 29.5 µM)	10 (≈ 29.5 µM)	30 (≈ 88.6 µM)	> 30	100 (≈ 295 µM)	70	30 (≈ 88.6 µM)	> 100	> 10		
Cc1cc(N(C)C)nc2ccc(Br)cc12																				7.34	
Brc1ccc2ncccc2c1																					pKa [21]: 3.91
COc1cc(C)c2cc(Cc3cnc(N)nc3N)cc(C)c2n1	1 (≈ 3.23 µM)	10 (≈ 32.3 µM)	10 (≈ 32.3 µM)	30 (≈ 97 µM)	30 (≈ 97 µM)	100 (≈ 323 µM)	30 (≈ 97 µM)	10 (≈ 32.3 µM)	3 (≈ 9.7 µM)	1 (≈ 3.23 µM)	3 (≈ 9.7 µM)	3 (≈ 9.7 µM)	30 (≈ 97 µM)	10 (≈ 32.3 µM)	10 (≈ 32.3 µM)	62	1 (≈ 3.23 µM)	30 (≈ 97 µM)	10 (≈ 32.3 µM)		
COc1cc(C)c2cc(Br)cc(C)c2n1																				2.96	
Nc1ccnc2ccccc12 [QUINOLIN-4-AMINE]																					pKa [21]: 9.13
